In article PMC3600638 (Biomaterials, 2013):
Structures can show the parent of a compound that is named as a salt.

Key:
[1] = system: H460 cells; test: In vitro cell viability; type: cell-based, human; settings: 48 h, MTT
How it was run: (§1)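 Cells seeded at 1×10⁴ per well in 96-well plates. A range of test compound concentrations was added at 30% confluence, then 48 h at 37°C. MTT at 0.5 mg/mL final for 4 h at 37°C, formazan dissolved in DMSO, A570 read. Viability expressed as % of untreated cells; IC50 derived; mean ± S.D., n=3.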

[2] = system: BxPC-3 cells; test: In vitro cell viability; type: cell-based, human; settings: 48 h, MTT
How it was run: as §1

[3] = system: H460 cells; test: In vitro caspase-3/7 activation; type: cell-based, human; settings: 1.8 μM, 48 h
How it was run: (§2)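 H460 or BxPC-3 cells grown in RPMI-1640 with 10% FBS at 37°C and 5% CO₂. 2×10⁵ cells per well in 6-well plates, exposed to 1.8 μM test compound for 48 h. Lysed in RIPA buffer with protease inhibitors, protein measured by BCA, and 40 μg protein assayed with a commercial caspase-3/7 activity kit.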

[4] = system: BxPC-3 cells; test: In vitro caspase-3/7 activation; type: cell-based, human; settings: 1.8 μM, 48 h
How it was run: as §2

[5] = system: H460 xenografts; test: In vivo caspase-3/7 activation in tumors; parameters: species or system nude mice; settings: 3 daily IV injections, 7.5 μmol/Kg, 24 h after last injection
How it was run: (§3)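 Female nude mice, 6–8 weeks old, with s.c. right-flank xenografts (5×10⁶ cells in PBS), n=3. Three daily IV doses of 7.5 μmol/Kg; tumors taken 24 h after the last dose. Tissue homogenised and sonicated in RIPA with protease inhibitors, spun 14,000 rpm for 10 min at 4°C. 40 μg protein (BCA) assayed with a caspase-3/7 kit.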

[6] = system: BxPC-3 xenografts; test: In vivo caspase-3/7 activation in tumors; parameters: species or system nude mice; settings: 3 daily IV injections, 7.5 μmol/Kg, 24 h after last injection
How it was run: as §3

[7] = system: H460 xenografts; test: Western blot of tumor lysates; type: in vivo, nude mice; settings: 3 daily IV injections
How it was run: (§4)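 Tumors from xenograft-bearing nude mice harvested 24 h after three daily IV injections; RIPA lysates prepared. 40 μg protein per lane on 4–12% SDS-PAGE, transferred to PVDF, blocked 1 h in 5% milk. Mouse monoclonal PARP-1 and rabbit polyclonal cyclin D1 antibodies (1:500) overnight at 4°C. β-actin (1:4000) as loading control; secondaries 1:4000 for 1 h; ECL detection.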

[8] = system: BxPC-3 xenografts; test: Western blot of tumor lysates; type: in vivo, nude mice; settings: 3 daily IV injections
How it was run: as §4

[9] = Pharmacokinetic profile; type: in vivo, nude mice; settings: IV bolus, H460 xenograft model
How it was run: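 Nanoparticles co-loaded with trace ³H-CTP as a marker of entrapped drug, given as an IV bolus to nude mice bearing H460 tumors. 30 μL blood drawn from the orbital venous plexus at 20 min, 1, 2, 4, 8 and 24 h, bleached with 30% H₂O₂ and counted by liquid scintillation. %ID in blood calculated with the initial value set at 100%; PK parameters from a non-compartmental fit.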

[10] = system: H460 subcutaneous tumors; test: Tumor growth inhibition study; type: in vivo, nude mice; settings: H460 xenograft, 4 IV injections every other day, 7.5 μmol/Kg
How it was run: (§5)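 Female nude mice, 6–8 weeks old, inoculated s.c. with 5×10⁶ cells. Dosing began day 12 at 150–200 mm³ tumor volume, mice randomised into 6 groups (n=5). IV injections every other day ×4 at 7.5 μmol/Kg. Calipers every other day, V = 0.5×W²×L; body weight recorded every other day; mice euthanised when a tumor reached 20 mm.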

[11] = system: BxPC-3 subcutaneous tumors; test: Tumor growth inhibition study; type: in vivo, nude mice; settings: BxPC-3 xenograft, 4 IV injections every other day, 7.5 μmol/Kg
How it was run: as §5

[12] = system: H460 cells; test: In vitro cellular uptake of NBD-labeled LCPs; type: cell-based, human; settings: pre-incubation with 50 μM haloperidol for 1 h

SMILES | cell viability [1] | cell viability [2] | in vitro caspase-3/7 activity [3] | in vitro caspase-3/7 activity [4] | caspase-3/7 activity in tumors [5] | caspase-3/7 activity in tumors [6] | cleaved PARP in tumors [7] | cleaved PARP in tumors [8] | AUMC [9] | tumor growth inhibition [10] | tumor growth inhibition [11] | effect on cellular uptake of AA-modified LCP [12]
Nc1ccn([C@@H]2O[C@H](COP(=O)(O)OP(=O)(O)OP(=O)(O)O)[C@@H](O)C2(F)F)c(=O)n1 [GTP, Gemcitabine triphosphate tris(triethylammonium) salt] | decreased the cell viability | decreased the cell viability | significantly higher than the control | significantly higher than the control | did not elicit caspase activity in vivo | did not elicit caspase activity in vivo | did not induce PARP elevation | did not induce PARP elevation | 25.34 h^2·% | limited therapeutic effects | limited therapeutic effects | 
O=C(CCCN1CCC(O)(c2ccc(Cl)cc2)CC1)c1ccc(F)cc1 [haloperidol] |  |  |  |  |  |  |  |  |  |  |  | significantly reduced the cellular uptake of AA-modified LCP
Nc1ccn([C@@H]2O[C@H](CO)[C@@H](O)C2(F)F)c(=O)n1 [Gem, 2′, 2′-difluoro 2′-deoxycytidine] | decreased the cell viability | decreased the cell viability | significantly higher than the control | significantly higher than the control | did not elicit caspase activity in vivo | did not elicit caspase activity in vivo | did not induce PARP elevation | did not induce PARP elevation |  | limited therapeutic effects | limited therapeutic effects | 
